Converted amounts (≈) assume the structure as drawn.
system: Mycobacterium tuberculosis; assay: Antimycobacterial activity against Mycobacterium tuberculosis H37Rv ATCC 27294 after 21 to 28 days by twofold agar dilution method; format: functional
Method in brief: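 Twofold agar dilution on Middlebrook 7H11 agar with 10% OADC enrichment, compounds at […]. Each well received 10 μL of H37Rv suspension at 1.5 x 10⁵ cfu/mL grown in 7H9 broth with 10% ADC, giving a final inoculum of 1.5 x 10³ per well. Incubated 21–28 days. MIC read as lowest concentration completely inhibiting visible growth.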

SMILES	MIC [µg/mL]
O=C(c1ccc(Cl)cc1)c1c(C(F)(F)F)[nH]n(-c2ccccc2)c1=O	> 64
CC(C)c1[nH]n(-c2ccccc2)c(=O)c1C(=O)c1ccc(Cl)cc1	64 (≈ 188 µM)
O=C(c1ccc(Cl)cc1)c1c(C(F)(F)F)[nH]n(-c2ccc(Cl)cc2)c1=O	> 64
Cc1c(C(=O)c2ccc(Cl)cc2)c(=O)n(-c2ccccc2)n1C	> 100
Cc1[nH]n(-c2ccc(C(C)C)cc2)c(=O)c1C(=O)c1ccc(Cl)cc1	16 (≈ 45.1 µM)
Cc1c(C(=O)c2ccc(Cl)cc2)c(=O)n(-c2ccc(Cl)cc2)n1Cc1ccccc1	16 (≈ 36.6 µM)
Cc1[nH]n(-c2ccc(F)cc2)c(=O)c1C(=O)c1ccc(Cl)cc1	12.5 (≈ 37.8 µM)
Cc1c(C(=O)c2ccc(Cl)cc2)c(=O)n(-c2ccccc2)n1Cc1ccc([N+](=O)[O-])cc1	> 32
O=C(c1ccc(Cl)cc1)c1c(-c2ccccc2)[nH]n(-c2ccccc2)c1=O	32 (≈ 85.4 µM)
Cc1c(C(=O)c2ccc(Cl)cc2)c(=O)n(-c2ccccc2)n1Cc1ccc(F)cc1	32 (≈ 76 µM)
Cc1c(C(=O)c2ccc(Cl)cc2)c(=O)n(-c2ccccc2)n1Cc1ccccc1	> 64
Cc1c(C(=O)c2ccc(Cl)cc2)c(=O)n(-c2ccc(Cl)cc2)n1Cc1ccc(F)cc1	32 (≈ 70.3 µM)
Cc1nn(-c2ccccc2)c(O)c1C(=O)c1ccc(Cl)cc1	6.25 (≈ 20 µM)
Cc1[nH]n(-c2ccc(Br)cc2)c(=O)c1C(=O)c1ccc(Cl)cc1	4 (≈ 10.2 µM)
Cc1[nH]n(-c2ccc(Cl)cc2)c(=O)c1C(=O)c1ccc(Cl)cc1	6.25 (≈ 18 µM)
Cc1ccc(-n2nc(C)c(C(=O)c3ccc(Cl)cc3)c2O)cc1	16 (≈ 49 µM)
CC(C)c1[nH]n(-c2ccc(Cl)cc2)c(=O)c1C(=O)c1ccc(Cl)cc1	32 (≈ 85.3 µM)
Cc1ccc(-n2[nH]c(-c3ccccc3)c(C(=O)c3ccc(Cl)cc3)c2=O)cc1	32 (≈ 82.3 µM)
Cc1c(C(=O)c2ccc(Cl)cc2)c(=O)n(-c2ccc(Cl)cc2)n1Cc1ccc([N+](=O)[O-])cc1	32 (≈ 66.3 µM)
CC(C)c1ccc(-n2[nH]c(-c3ccccc3)c(C(=O)c3ccc(Cl)cc3)c2=O)cc1	32 (≈ 76.8 µM)
O=C(c1ccc(Cl)cc1)c1c(-c2ccccc2)[nH]n(-c2ccc(Cl)cc2)c1=O	16 (≈ 39.1 µM)
